Activity calls are given as the source filed them.
Columns and labels:
Mus musculus [1] = experiment: Antinociceptive activity against formalin-induced pain in mouse assessed as paw licking during early phase (0 to 10 mins) at 50 mg/kg, ip administered 40 mins before formalin challenge; type: functional, organism-based; parameters: dose 50 mg/kg
Summary of the method: (§1)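 Mice were acclimated 30 min in an observation chamber, then given 20 μL of 2.5% formalin sc into the dorsal hind paw. Dosing was ip (2% DMSO/saline vehicle) 40 min beforehand. Time spent licking the injected paw was scored over 0–10 min and 10–60 min. n = 6/group, means ± SEM, ANOVA with Tukey.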

Mus musculus [2] = experiment: Antinociceptive activity in ip dosed mouse assessed as inhibition of acetic acid-induced abdominal constrictions administered 40 mins before acetic acid challenge measured for 30 mins; type: functional, organism-based; conditions: Abdomen
Summary of the method: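 Dosing was ip in 2% DMSO/saline 40 min before ip acetic acid (0.8% v/v, 10 mL/kg). Writhes (abdominal contraction with hind-limb stretching) were counted over 0–30 min. n = 6 mice/group, means ± SEM, ANOVA with Tukey.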

Mus musculus [3] = experiment: Antinociceptive activity against formalin-induced pain in mouse assessed as paw licking during early phase (0 to 10 mins) at 100 mg/kg, ip administered 40 mins before formalin challenge; type: functional, organism-based; parameters: dose 100 mg/kg; summary of the method: as §1
Mus musculus [4] = experiment: Antinociceptive activity against formalin-induced pain in mouse assessed as paw licking during late phase (10 to 60 mins) at 50 mg/kg, ip administered 40 mins before formalin challenge; type: functional, organism-based; parameters: dose 50 mg/kg; summary of the method: as §1
Mus musculus [5] = experiment: Antinociceptive activity against formalin-induced pain in mouse assessed as paw licking during late phase (10 to 60 mins) at 100 mg/kg, ip administered 40 mins before formalin challenge; type: functional, organism-based; parameters: dose 100 mg/kg; summary of the method: as §1
Mus musculus [6] = experiment: Neurotoxicity in mouse assessed as effect on motor coordination by measuring reduced latency at 100 mg/kg, ip after 40 mins by rotarod test; type: toxicity, organism-based; parameters: dose 100 mg/kg, route intraperitoneal; conditions: in vivo
Summary of the method: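 Mice were pre-selected 24 h earlier for staying on the bar for two 120 s periods. Rotarod was a 3 cm bar at 5 rpm. Mice were tested 40 min after ip dosing, with diazepam 10 mg/kg ip as reference. Time on the rod was recorded up to 120 s. n = 6/group.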

Mus musculus [7] = experiment: Antinociceptive activity against Freund's complete adjuvant-induced paw inflammation in mouse assessed as reduction in mechanical hyperalgesia at 50 mg/kg, ip administered 40 mins before CFA challenge measured after 2 to 6 hrs; type: functional, organism-based; parameters: dose 50 mg/kg
Summary of the method: (§2)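 Mice, lightly halothane-anesthetized, got 20 μL complete Freund's adjuvant (1 mg/mL heat-killed M. tuberculosis in paraffin oil/mannide monooleate) sc into the right hind plantar surface. Treatment was ip in 2% DMSO/saline 40 min before CFA. Mechanical threshold was read with von Frey filaments by the up-down method at 2, 4 and 6 h. n = 6 mice/group, means ± SEM, two-way ANOVA with Bonferroni.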

Mus musculus [8] = experiment: Antinociceptive activity against Freund's complete adjuvant-induced paw inflammation in mouse assessed as reduction in mechanical hyperalgesia at 100 mg/kg, ip administered 40 mins before CFA challenge measured after 2 to 6 hrs; type: functional, organism-based; parameters: dose 100 mg/kg; summary of the method: as §2
Mus musculus [9] = experiment: Antinociceptive activity against Freund's complete adjuvant-induced paw inflammation in mouse assessed as reduction in paw edema at 50 mg/kg, ip administered 40 mins before CFA challenge measured after 2 hrs; type: functional, organism-based; parameters: dose 50 mg/kg
Summary of the method: (§3)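 CFA (20 μL, 1 mg/mL heat-killed M. tuberculosis) was injected sc into the right hind plantar surface. Treatment was ip in 2% DMSO/saline 40 min before. Paw volume was read by plethysmometer before and after CFA, and edema taken as the volume difference (mm3/paw). n = 6 mice/group, means ± SEM, two-way ANOVA with Bonferroni.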

Mus musculus [10] = experiment: Antinociceptive activity against Freund's complete adjuvant-induced paw inflammation in mouse assessed as reduction in paw edema at 50 mg/kg, ip administered 40 mins before CFA challenge measured after 4 hrs; type: functional, organism-based; parameters: dose 50 mg/kg; summary of the method: as §3
Mus musculus [11] = experiment: Antinociceptive activity against Freund's complete adjuvant-induced paw inflammation in mouse assessed as reduction in paw edema at 50 mg/kg, ip administered 40 mins before CFA challenge measured after 6 hrs; type: functional, organism-based; parameters: dose 50 mg/kg; summary of the method: as §3
Mus musculus [12] = experiment: Antinociceptive activity against Freund's complete adjuvant-induced paw inflammation in mouse assessed as reduction in paw edema at 100 mg/kg, ip administered 40 mins before CFA challenge measured after 2 hrs; type: functional, organism-based; parameters: dose 100 mg/kg; summary of the method: as §3
Mus musculus [13] = experiment: Antinociceptive activity against Freund's complete adjuvant-induced paw inflammation in mouse assessed as reduction in paw edema at 100 mg/kg, ip administered 40 mins before CFA challenge measured after 4 hrs; type: functional, organism-based; parameters: dose 100 mg/kg; summary of the method: as §3
Mus musculus [14] = experiment: Antinociceptive activity against Freund's complete adjuvant-induced paw inflammation in mouse assessed as reduction in paw edema at 100 mg/kg, ip administered 40 mins before CFA challenge measured after 6 hrs; type: functional, organism-based; parameters: dose 100 mg/kg; summary of the method: as §3
Mus musculus [15] = experiment: Effect on baseline nociceptive threshold in Freund's complete adjuvant-induced mouse at 50 to 100 mg/kg, ip administered 40 mins before CFA challenge measured 2 to 6 hrs; type: functional, organism-based
Mus musculus [16] = experiment: Inhibition of IL1-beta production in Freund's complete adjuvant-induced mouse at 50 mg/kg, ip administered 40 mins before CFA challenge measured after 2 hrs by ELISA; type: functional, organism-based; parameters: dose 50 mg/kg
Summary of the method: (§4)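 CFA was given intraplantar, with ip dosing (2% DMSO/saline vehicle) 40 min earlier. At 2 h, paw skin was taken under terminal halothane anesthesia. Tissue was extracted (100 mg/mL PBS with 0.4 M NaCl, 0.05% Tween 20 and protease inhibitors) and centrifuged at 3000g for 10 min. Supernatant was assayed by mouse ELISA, in pg/mL. n = 6/group.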

Mus musculus [17] = experiment: Inhibition of IL1-beta production in Freund's complete adjuvant-induced mouse at 100 mg/kg, ip administered 40 mins before CFA challenge measured after 2 hrs by ELISA; type: functional, organism-based; parameters: dose 100 mg/kg; summary of the method: as §4
Mus musculus [18] = experiment: Inhibition of TNF-alpha production in Freund's complete adjuvant-induced mouse at 50 mg/kg, ip administered 40 mins before CFA challenge measured after 2 hrs by ELISA; type: functional, organism-based; parameters: dose 50 mg/kg; summary of the method: as §4
Mus musculus [19] = experiment: Inhibition of TNF-alpha production in Freund's complete adjuvant-induced mouse at 100 mg/kg, ip administered 40 mins before CFA challenge measured after 2 hrs by ELISA; type: functional, organism-based; parameters: dose 100 mg/kg; summary of the method: as §4
Mus musculus [20] = experiment: Inhibition of IL10 production in Freund's complete adjuvant-induced C57BL/6 mouse paw at 100 mg/kg, ip administered 40 mins before CFA challenge measured after 3 hrs by ELISA; type: functional, organism-based; parameters: dose 100 mg/kg
Summary of the method: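 C57BL/6 wild-type mice received an ip dose 40 min before intraplantar CFA. Paw tissue IL-10 was read by ELISA 3 h after CFA, on protein extracts in PBS/0.4 M NaCl/Tween 20 with protease inhibitors. A saline group got 20 μL intraplantar saline instead. n = 6/group, means ± SEM, two-way ANOVA with Bonferroni.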

Mus musculus [21] = experiment: Antinociceptive activity against Freund's complete adjuvant-induced paw inflammation in IL10-deficient C57BL/6 mouse assessed as reduction in mechanical hyperalgesia at 100 mg/kg, ip administered 40 mins before CFA challenge measured 2 to 6 hrs; type: functional, organism-based; parameters: dose 100 mg/kg; summary of the method: as §2
Mus musculus [22] = experiment: Toxicity in mouse assessed as reduction in corporal mass at 50 mg/kg, ip for seven consecutive days relative to control; type: organism-based; parameters: dose 50 mg/kg, route intraperitoneal; conditions: in vivo
Summary of the method: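 Male mice (22–28 g) weighed and dosed once daily ip for seven consecutive days with test agent or vehicle (2% DMSO in saline). Body mass, general appearance and toxic signs followed and compared with vehicle-treated mice. Data are means ± SEM, 6–9 animals per group.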

Mus musculus [23] = experiment: Toxicity in mouse assessed as change in general appearance at 50 mg/kg, ip for seven consecutive days relative to control; type: organism-based; parameters: dose 50 mg/kg, route intraperitoneal; conditions: in vivo
Summary of the method: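 Mice were weighed and dosed ip once daily for 7 consecutive days, vehicle controls alongside, and monitored for toxic signs and general appearance. At the end, retro-orbital blood was taken under light anesthesia for leukocyte counts. Serum, from blood centrifuged at 2500 rpm for 15 min without anticoagulant, was used for ALT and AST.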

## COc1c(O)cc2c(c1O)[C@@H]1O[C@H](CO)[C@@H](O)[C@H](O)[C@H]1OC2=O [BERGENIN]
Mus musculus [1]
  Activity: Active
Mus musculus [2]
  Activity: Dose-dependent effect
Mus musculus [3]
  Activity: Active
Mus musculus [4]
  Activity: Active
Mus musculus [5]
  Activity: Active
Mus musculus [6]
  Activity: Non-toxic
Mus musculus [7]
  Activity: Active
Mus musculus [8]
  Activity: Active
Mus musculus [9]
  Activity: Active
Mus musculus [10]
  Activity: Active
Mus musculus [11]
  Activity: inactive
Mus musculus [12]
  Activity: Active
Mus musculus [13]
  Activity: Active
Mus musculus [14]
  Activity: inactive
Mus musculus [15]
  Activity: inactive
Mus musculus [16]
  inhibition: Active
Mus musculus [17]
  inhibition: Active
Mus musculus [18]
  inhibition: Active
Mus musculus [19]
  inhibition: Active
Mus musculus [20]
  inhibition: inactive
Mus musculus [21]
  Activity: Active
Mus musculus [22]
  Activity: Non-toxic
Mus musculus [23]
  Activity: Non-toxic
